Measured values pooled from the literature.
Compare with care: the assays were run in different laboratories.
SIRT3: NAD-dependent protein deacetylase sirtuin-3, mitochondrial (SIRT3, Homo sapiens, UniProt Q9NTG7)
AGTR2: Type-2 angiotensin II receptor (AGTR2, Homo sapiens, UniProt P50052)
PTGS1: Prostaglandin G/H synthase 1 (PTGS1, Ovis aries, UniProt P05979)

| Compound | target | test | test system | setting | inhibition |
| --- | --- | --- | --- | --- | --- |
| O=C(NC1CCC1)[C@H](Cc1c[nH]c2ccccc12)NC(=O)[C@H](CCCCNC(=S)NCc1cc(O)no1)NS(=O)(=O)c1cccc(F)c1 | SIRT3 | enzyme activity, inhibitor | – | 30 µM | 6% |
| CC(=S)NCCCC[C@H](NC(=O)OCc1ccccc1)C(=O)N[C@@H](Cc1c[nH]c2ccccc12)C(=O)N[C@@H](CCCNC(=N)N)C(N)=O | SIRT3 | enzyme activity, inhibitor | – | 10 µM | 43% |
| COc1cc(NC(C)=O)c(Cl)cc1C(=O)Nc1nccs1 | AGTR2 | cell-free assay | – | 10 µM | 2.7% |
| CC(=S)NCCCC[C@H](NC(=O)OCc1ccccc1)C(=O)N[C@@H](Cc1c[nH]c2ccccc12)C(=O)N[C@@H](CCC(=O)O)C(N)=O | SIRT3 | enzyme activity, inhibitor | – | 10 µM | 9% |
| CCCCCC1C=Cc2cc(Cl)cc(Br)c2O1 (stereo not shown) | SIRT3 | enzyme activity, inhibitor, fluorescence | – | 200 µM | 2% |
| CCN(CC)c1ccc(C2=NNC(=O)CC2C)cc1[N+](=O)[O-] (stereo not shown) | cGMP-inhibited 3',5'-cyclic phosphodiesterase 3B (PDE3B, Homo sapiens, UniProt Q13370) | enzyme activity, inhibitor | – | 0.1 µM | 97% |
| CCCCCC1CC(=O)c2cc(Cl)ccc2O1 (stereo not shown) | SIRT3 | enzyme activity, inhibitor, fluorescence | – | 200 µM | 6% |
| O=c1c(O)c(-c2ccc(O)cc2)oc2cc(O[C@@H]3O[C@H](CO)[C@@H](O)[C@H](O)[C@H]3O)cc(O)c12 | PTGS1 | enzyme activity, inhibitor, absorbance | – | 50 µM | 58.8% |
| CCCCCCCCCCCCCC(=O)NCCCC[C@H](NS(C)(=O)=O)C(=O)N[C@H](C)C(=O)N[C@@H](CCCNC(=N)N)C(N)=O | SIRT3 | enzyme activity, inhibitor | – | 10 µM | 10% |
| CNc1cc(Oc2cc(C(=O)Nc3cc(N4CCN(C)CC4)cc(C(F)(F)F)c3)ccc2C)ncn1 | STE20-related kinase adapter protein alpha (STRADA, Homo sapiens, UniProt Q7RTN6) | target engagement in cells, inhibitor, chemoproteomics | Huh-7 | 1 µM | -86.8% |
| O=c1c(O[C@@H]2O[C@H](CO)[C@@H](O)[C@H](O)[C@H]2O)c(-c2ccc(O)cc2)oc2cc(O[C@@H]3O[C@H](CO)[C@@H](O)[C@H](O)[C@H]3O)cc(O)c12 | PTGS1 | enzyme activity, inhibitor, absorbance | – | 50 µM | 62.9% |
| CCCC1CC(=O)c2cc(Cl)cc(Br)c2O1 (stereo not shown) | SIRT3 | enzyme activity, inhibitor, fluorescence | – | 200 µM | 7% |
| O=C(Nc1cccc(C(=O)Nc2ccc3[nH]ncc3c2)c1)Nc1ccccc1F | BDNF/NT-3 growth factors receptor (NTRK2, Homo sapiens, UniProt Q16620) | enzyme activity, inhibitor, FRET | – | 1 µM | 27.8% |
| CCCCCCCCCCCCNC(=S)NCCCC[C@H](NC(=O)OCc1ccccc1)C(=O)N[C@@H](CCCCN)C(=O)N[C@@H](CCCNC(=N)N)C(N)=O | SIRT3 | enzyme activity, inhibitor | – | 1 µM | 54% |
| C[C@@H]1O[C@@H](OC[C@H]2O[C@@H](O[C@H]3[C@H](Oc4c(-c5ccc(O)cc5)oc5cc(O)cc(O)c5c4=O)O[C@H](CO)[C@@H](O)[C@@H]3O)[C@H](O)[C@@H](O)[C@@H]2O)[C@H](O)[C@H](O)[C@H]1O | PTGS1 | enzyme activity, inhibitor, absorbance | – | 50 µM | 53.3% |
| O=C(COc1ccc2cc(C(=O)Nc3ccccc3)ccc2c1)NCc1ccc(O)c(O)c1 | Signal transducer and activator of transcription 5A, SH2 (Homo sapiens, UniProt P42229) | ligand displacement, FP | – | 100 µM | 1% |
| CCCCCCCCCCCCNC(=S)NCCCC[C@H](NC(=O)OCc1ccccc1)C(=O)N[C@@H](C)C(=O)N[C@@H](CCCNC(=N)N)C(N)=O | SIRT3 | enzyme activity, inhibitor | – | 1 µM | 20% |

| Compound | target | test | test system | setting | inhibition |
| --- | --- | --- | --- | --- | --- |
| O=C(NC1CCC1)[C@H](Cc1c[nH]c2ccccc12)NC(=O)[C@H](CCCCNC(=S)NCCn1nn[nH]c1=O)NS(=O)(=O)c1cccc(F)c1 | SIRT3 | enzyme activity, inhibitor | – | 100 µM | 10% |
| O=c1c(O)c(-c2ccc(O)cc2)oc2cc(O)cc(O)c12 | PTGS1 | enzyme activity, inhibitor, absorbance | – | 50 µM | 61.4% |
| CCCCCCCCCCCCNC(=S)NCCCC[C@H](NC(=O)OCc1ccccc1)C(=O)N[C@@H](Cc1c[nH]c2ccccc12)C(=O)N[C@@H](CCCCNC(=N)N)C(N)=O | SIRT3 | enzyme activity, inhibitor | – | 10 µM | 20% |
| CN(C)C1CCN(CC#Cc2nn(C3CCCC3)c3nc(NCc4ccccc4)ncc23)C1 (stereo not shown) | Serine/threonine-protein kinase Nek2 (NEK2, Homo sapiens, UniProt P51955) | enzyme activity, inhibitor, FRET | – | 0.1 µM | 2% |
| O=C1CC(CCc2c[nH]c3ccccc23)Oc2c(Br)cc(Cl)cc21 (stereo not shown) | SIRT3 | enzyme activity, inhibitor, fluorescence | – | 200 µM | 20% |
| O=C(c1ccc(Cl)cc1)N(Cc1ccccc1)C1CCCCC1 | AGTR2 | cell-free assay | – | 10 µM | 4.4% |
| CCCCCCCCCCCCNC(=S)NCCCC[C@H](NC(=O)OCc1ccccc1)C(=O)N[C@@H](Cc1c[nH]c2ccccc12)C(=O)N[C@@H](CCNC(=N)N)C(N)=O | SIRT3 | enzyme activity, inhibitor | – | 10 µM | 48% |
| CCCCC[C@H]1CC(=O)c2cc(Cl)cc(Br)c2O1 | SIRT3 | enzyme activity, inhibitor, fluorescence | – | 200 µM | 3.9% |
| CCCCCCCCCCCCNC(=S)NCCCC[C@H](NC(=O)OCc1ccccc1)C(=O)N[C@@H](Cc1c[nH]c2ccccc12)C(=O)N[C@@H](CCCNC(=N)N)C(N)=O | SIRT3 | enzyme activity, inhibitor | – | 10 µM | 62% |
| O=C(Nc1ccc(S(=O)(=O)N2CCC(Cl)CC2)cc1)c1ccc([N+](=O)[O-])o1 | Androgen receptor (Ar, Rattus norvegicus, UniProt P15207) | ligand displacement, radioligand | – | 10 µM | 8% |
| CN1CC(Oc2cnc(C#N)cc2-c2ccn3nc(NC(=O)C4CC4)cc3c2)C1 | Transcription initiation factor TFIID subunit 1-like (TAF1L, Homo sapiens, UniProt Q8IZX4) | enzyme activity, inhibitor | – | 1 µM | -5% |
| CCCCCC1CC(O)c2cc(Cl)cc(Br)c2O1 (stereo not shown) | SIRT3 | enzyme activity, inhibitor, fluorescence | – | 200 µM | 3.6% |
| Cn1c(CNC(=S)NCCCC[C@H](NS(=O)(=O)c2cccc(F)c2)C(=O)N[C@@H](Cc2c[nH]c3ccccc23)C(=O)NC2CCC2)n[nH]c1=S | SIRT3 | enzyme activity, inhibitor | – | 30 µM | 51% |
| CCCCCCCC1CC(=O)c2cc(Cl)cc(Br)c2O1 (stereo not shown) | SIRT3 | enzyme activity, inhibitor, fluorescence | – | 200 µM | 8.3% |
| COc1ccc(-n2nc(OCCCN3CCCCC3)ccc2=O)cc1 | Transient receptor potential cation channel subfamily V member 1 (TRPV1, Homo sapiens, UniProt Q8NER1) | ligand displacement | – | 1 µM | 44.5% |
| O=c1cc(-c2ccccc2)oc2c(Br)cc(Cl)cc12 | SIRT3 | enzyme activity, inhibitor, fluorescence | – | 200 µM | 12% |
| Oc1cccc(Nc2nc(-c3ccc(F)cc3F)cs2)c1 | Sodium-dependent serotonin transporter (SLC6A4, Homo sapiens, UniProt P31645) | cell-free assay | – | 10 µM | -7.7% |
